# Bioassay records (PubChem BioAssay)
# ERAP1 HTS inh = ERAP1 (human) enzyme inhibition. Q9NZ08. recombinant ERAP1, Leu-AMC fluorescence, 60 min. inhibition, % at 10.7 µM. actives 0.15% (n = 340,000);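 active = mean replicate inhibition of at least 30%, or all replicates individually reaching that 30% level; inactive = mean below 30% and not every replicate reaching it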
# SIRT5 block = sirtuin-5 (human) deacylase inhibition. Q9NXA8. Purified SirT5, succinyl-peptide AMC, trypsin-coupled fluorescence. inhibition, % at 15 µM. actives 1.1% (n = 330,000). AID 652115; in the data active = inhibition above about 15%
# rRNA inh HTS = inhibits bacterial ribosomal RNA function over humanized ribosomes | actives 1.6% (n = 350,000) | E. coli WT GFP vs humanized-ribosome RFP mutants, fluorescence, 24 h; stronger effect = lower value; DMSO median 0, no signal -100 | GFP signal change (wild-type ribosome), % (test concentration not listed);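 active = significant combined selectivity score with lowered wild-type GFP, culture density cut under 30%, mutant RFP and density less affected; inactive = any of these conditions unmet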
# MLL AF4-AF9 inh = inhibitors of human MLL-AF4/AF9 interaction. P42568. AlphaScreen, biotin-AF4 peptide binding to FLAG-AF9. inhibition, % at 10 µM. actives 0.47% (n = 350,000). AID 651704;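 active = every replicate reaching a set inhibition limit, whatever the replicate mean, cut at about 25% in these data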
# Target sequence (P42568 whole entry, looked up): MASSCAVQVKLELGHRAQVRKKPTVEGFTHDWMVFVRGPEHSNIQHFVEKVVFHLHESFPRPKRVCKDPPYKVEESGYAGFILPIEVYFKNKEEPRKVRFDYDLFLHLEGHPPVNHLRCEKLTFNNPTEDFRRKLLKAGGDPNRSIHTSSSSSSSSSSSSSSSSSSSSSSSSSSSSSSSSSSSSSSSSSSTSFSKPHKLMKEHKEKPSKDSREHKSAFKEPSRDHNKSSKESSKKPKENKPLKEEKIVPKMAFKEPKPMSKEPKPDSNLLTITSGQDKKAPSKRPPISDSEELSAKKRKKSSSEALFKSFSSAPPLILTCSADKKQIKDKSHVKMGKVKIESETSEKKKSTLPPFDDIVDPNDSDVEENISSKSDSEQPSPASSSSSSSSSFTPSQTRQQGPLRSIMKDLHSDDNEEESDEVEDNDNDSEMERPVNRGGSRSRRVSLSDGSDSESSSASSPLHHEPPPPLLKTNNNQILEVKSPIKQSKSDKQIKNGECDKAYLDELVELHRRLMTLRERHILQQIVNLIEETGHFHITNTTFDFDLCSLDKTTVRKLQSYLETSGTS
# E-selectin induc = E-selectin induction on HUVECs | P16581 | HUVEC E-selectin immunofluorescence imaging; normalized: neutral wells 0, TNF-alpha wells 100 | activation, % at 7.58 µM | actives 0.37% (n = 260,000) | AID 686992;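 active = mean E-selectin-positive cell signal at least 10% of the positive control, reached in at least 60% of replicates, without over 20% cell loss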
#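 Test system: HUVEC | Signal: Immunofluorescence imaging | Read-out: Percent E-selectin-positive cells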
# S100A4 MyoIIA = inhibitors of human S100A4 binding to myosin IIA peptide. AID 652163. P26447. inhibition, % at 10.7 µM. actives 0.14% (n = 360,000). S100A4/TAMRA-MyoIIA peptide fluorescence polarization;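 active = mean inhibition of at least 70% across replicates, with every replicate also reaching that level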
# Target sequence (P26447 whole entry, looked up): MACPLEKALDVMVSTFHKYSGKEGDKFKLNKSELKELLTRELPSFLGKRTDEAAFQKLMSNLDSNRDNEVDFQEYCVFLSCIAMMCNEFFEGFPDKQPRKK
#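 Test system – S100A4 monomer (human) · Compound – single-point compound testing · Schedule – 5 min incubation before reading · Probe or stimulus – TAMRA-labelled myosin IIA heavy-chain peptide probe, 5 nM · Benchmarks – neutral control DMSO, positive control TFP · Medium – Calcium-containing HEPES buffer, pH 7.2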
# Hits are given with their value; n = inactive; x = no result given; ! = not active in a repeat. Hits are enriched below; roughly 3.4% of the tested compounds scored in any of these assays.
SMILES,ERAP1 HTS inh,SIRT5 block,rRNA inh HTS,MLL AF4-AF9 inh,E-selectin induc,S100A4 MyoIIA
COc1ccc2c3c([nH]c2c1)[C@@H](CO)N(Cc1ccccc1)CC31CCN(S(C)(=O)=O)CC1,n,x,n,n,n,n
O=c1c2ccccc2nc(COc2ccccc2)n1/N=C/c1ccc(O)c(O)c1,n,n,-31,n,n,n
COC(=O)Cc1c(C)c2ccc(O)c(CNCc3ccc(OC)c(OC)c3)c2oc1=O,97.0,n,n,n,n,n
CC(C)[C@H]1CN=C2N(C[C@H](C)NC(=O)CCC3CCCCC3)[C@H](Cc3ccc(O)cc3)CN21,n,x,x,n,x,n
C[C@@H]1CN([C@@H](C)CO)C(=O)c2cc(NS(=O)(=O)c3cccs3)ccc2O[C@H]1CN(C)S(=O)(=O)c1ccc(Cl)cc1,n,n,n,n,n,n
O=C(c1ccccn1)N1CC2(C1)[C@H](c1ccccc1)[C@H](CO)N2Cc1ccc(Cl)cc1,n,n,n,n,n,n
COc1ccc(/C=C/C(=O)Nc2ccccc2C(=O)NCC(c2ccc(OC)cc2)N(C)C)cc1 (centres undefined),n,n,n,25.7,x,n
CN(C)CCNS(=O)(=O)c1ccc(N2CCN(c3ccc(F)cc3)CC2)c([N+](=O)[O-])c1,n,n,x,27.6,n,n
CC(=O)Oc1cc2c3c(c1)/C(=C1/SC(=S)NC1=O)C(=O)N3C(C)(C)C=C2C,n,n,n,30.1,n,n
CCC1(c2ccc(F)cc2)NC(=O)N(CC(=O)Nc2cccc(S(=O)(=O)N3CCCCC3)c2)C1=O (centres undefined),n,15.4,n,n,n,n
Cc1nc(C)n(CC(O)COc2ccc3c(c2)CCC3)n1 (centres undefined),n,n,n,n,x,n
Cc1ccccc1-c1cnc2c(c1)C(=O)N([C@@H](C)CO)C[C@H](C)[C@H](CN(C)Cc1cncnc1)O2,x,x,n,x,n,x
COc1ccccc1C1NC(=O)NC(C)=C1C(=O)OCc1ccccc1 (centres undefined),n,n,-23.3,n,n,n
Cc1ccc(S(=O)(=O)N(C)C[C@@H]2Oc3ccc(NC(=O)Nc4ccc5c(c4)OCO5)cc3CC(=O)N([C@@H](C)CO)C[C@H]2C)cc1,n,n,n,n,n,n
CCOC(=O)CN(C(=O)CSc1nnc(COc2ccc(OC)cc2)n1CC)c1ccccc1,n,n,-27.0,n,n,n
C#CCOCCOCCOCCNc1nc(N2CCN(C(=O)C([C@@H](C)O)n3cc([C@@H](N)CCCCN)nn3)CC2)nc(N2CCN(C(=O)[C@H](CCCCN)n3cc([C@@H](N)CC(N)=O)nn3)CC2)n1 (some centres undefined),n,n,n,45,n,n
COc1ccc(NC(=O)Nc2cccc3c2O[C@H](CN(C)Cc2ccc4c(c2)OCO4)[C@@H](C)CN([C@@H](C)CO)C3=O)cc1,n,n,n,n,n,118.5
Fc1cc(F)c(C2SCCN2C(=S)Nc2cccc(C(F)(F)F)c2)c(F)c1 (centres undefined),n,n,n,n,n,n
CC(=NNC(=S)N1CCCCC1)c1ccccn1,n,n,n,n,n,n
Cc1ccc(S(=O)(=O)N(C)C[C@@H]2Oc3ccc(N(C)C)cc3C(=O)N([C@H](C)CO)C[C@H]2C)cc1,n,n,n,n,36.4,n
COCC(=O)N1[C@H](CO)[C@@H](c2ccccc2)C12CN(C(=O)c1cccnc1)C2,n,n,n,n,n,n
COc1ccc2nc(SCC(=O)Nc3ccccc3OC)[nH]c2c1,n,n,-24.1,n,n,n
COc1ccc(CCNC(=O)c2ccc(OCc3c(C)noc3C)c(OC)c2)cc1,n,x,n,n,n,n
CCOc1ccc(N(C)S(=O)(=O)c2cc(-c3cc(C)no3)ccc2OC)cc1,n,n,-37.1,n,x,n
O=C(NNC(=O)c1ccccc1O)c1cc2ccccc2o1,n,n,-31,n,n,n
SMILES,ERAP1 HTS inh,SIRT5 block,rRNA inh HTS,MLL AF4-AF9 inh,E-selectin induc,S100A4 MyoIIA
O=C(C[C@H]1C[C@@H]2c3cc(NC(=O)Nc4ccccc4)ccc3O[C@@H]2[C@H](CO)O1)NC1CCCC1,n,0.5,n,n,n,n
O=C(CN(C(=O)c1csnn1)c1ccc2c(c1)OCCO2)NCc1ccc(F)cc1,n,n,n,n,39.0,n
COc1cccc(NC(=O)CN(C)CC(=O)Nc2ccc(Br)cc2)c1,n,n,-34.3,n,x,n
O=S(=O)(c1ccccc1)N1CCCCN2[C@H](C1)[C@H](c1ccc(C#CC3CCCC3)cc1)[C@@H]2CO,n,18.8,n,n,n,n
O/N=C/c1ccnc(SCc2ccccc2)n1,n,n,-16,x,x,n
COc1ccc(OC)c(/C=C/C(=O)c2ccc3c(c2)OCCO3)c1,n,n,-24.7,n,n,n
O=C(CSC1CC(=O)N(c2ccc(C(=O)O)cc2)C1=O)Nc1ccc(Cl)cc1 (centres undefined),n,18,n,n,n,n
CC(=O)CC[N+](C)(C)C,37,n,n,n,n,n
Cc1cc(C(=O)COc2ccc([N+](=O)[O-])cc2)c(C)n1C1CC1,n,n,n,n,x,n
CN(CC(=O)N1CCN(C2CCCCC2)CC1)S(=O)(=O)c1cccc2nsnc12,n,22.1,n,x,x,n
CC(C)CC#Cc1ccc([C@@H]2[C@H](CO)N3CCCCN(S(=O)(=O)c4ccc(F)cc4)C[C@@H]23)cc1,n,n,-19.0,n,n,n
CCOc1ccc(CCNC(=O)c2cccc(S(=O)(=O)N3CCN(C(C)=O)CC3)c2)cc1OCC,n,21,n,n,x,n
O=C(Nc1cccc(S(=O)(=O)N2CCOCC2)c1)c1cc2ccccc2o1,x,n,n,n,n,n
C=C(C)n1c(=O)n(Cc2ccc(C)cc2)c2ccccc21,n,n,n,n,x,n
O=[N+]([O-])c1ccc2c(c1)-c1ccccc1C2O (centres undefined),39,n,n,n,n,n
C#CCOCCOCCOCCNc1nc(N2CCN(C(=O)[C@H](CCCCN)n3cc(CN)nn3)CC2)nc(N2CCN(C(=O)[C@H](CCCCN)n3cc([C@@H](N)CC(N)=O)nn3)CC2)n1,n,n,n,40,n,n
CN(C(=O)CCc1nnc(CCCCc2ccccc2)o1)C1CCOCC1,n,n,n,n,x,n
COc1ccc(-c2nc(C)ncc2-c2ccccc2)c(O)c1,n,n,-27.9,n,x,n
C[C@H](CO)N1C[C@H](C)[C@@H](CN(C)Cc2ccc(-c3ccccc3)cc2)Oc2c(NC(=O)Nc3ccccc3)cccc2C1=O,x,x,n,x,n,x
CCN(CC(=O)Nc1cccc(OC)c1)CC(=O)Nc1ccc(Br)c(C)c1,n,n,-54.0,n,n,n
C[C@H]1CN([C@@H](C)CO)C(=O)c2cccc(NS(C)(=O)=O)c2O[C@H]1CN(C)Cc1ccc(Oc2ccccc2)cc1,n,n,n,n,x,n
O=C(N[C@@H]1CC[C@@H](CC(=O)N2CCCCC2)O[C@H]1CO)c1cccc(F)c1,n,n,n,n,n,n
